# Results: PubChem BioAssay
# Values without a mark were called inactive. Some of the results follow. Active and inactive are the calls of the source.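 How the source made its calls, unless noted: active means duplicate-averaged activation above buffer control mean plus 5 SD of those controls; inactive means the rest.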
# What was measured:
# [1] = thallium flux activation in parental CHO cells, counter-screen for KCNQ1 potentiator project (AID 493006); conditions: parental CHO-K1 cells, FluxOR thallium flux, at 10 µM; active compounds read high
# Outline: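 Test system: parental CHO-K1 cells, FluxOR dye-loaded / Probe or stimulus: potassium plus thallium depolarizing stimulus, 5x stock 12.5 mM K2SO4, Tl2SO4 / Timing: overnight 37 °C plating, 90 min dye, 20 min dark compound / Measured by: kinetic thallium-flux fluorescence / Read-out: max-minus-min fluorescence over baseline, percent of buffer-to-R-L3 span / Benchmarks: buffer and R-L3 controls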
# [2] = biological target: Potassium voltage-gated channel subfamily KQT member 1 (Homo sapiens) (UniProt P51787); test: KCNQ1 potassium channel potentiators, confirmation, FluxOR thallium flux, CHO cells, duplicates (AID 493007;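 active means potentiation averaged over duplicate wells exceeding buffer-only control mean by more than 3 SD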;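 on outcome: cells depolarized by a potassium plus thallium sulfate stimulus after compound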;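 on potentiation: 0% = buffer-only wells and 100% = R-L3 activator control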); conditions: KCNQ1 cell line, FluxOR thallium flux fluorescence, at 10 µM; active compounds read high, % of reference activator effect, buffer zero
# Chain of Potassium voltage-gated channel subfamily KQT member 1 (Homo sapiens) (P51787 whole entry, looked up): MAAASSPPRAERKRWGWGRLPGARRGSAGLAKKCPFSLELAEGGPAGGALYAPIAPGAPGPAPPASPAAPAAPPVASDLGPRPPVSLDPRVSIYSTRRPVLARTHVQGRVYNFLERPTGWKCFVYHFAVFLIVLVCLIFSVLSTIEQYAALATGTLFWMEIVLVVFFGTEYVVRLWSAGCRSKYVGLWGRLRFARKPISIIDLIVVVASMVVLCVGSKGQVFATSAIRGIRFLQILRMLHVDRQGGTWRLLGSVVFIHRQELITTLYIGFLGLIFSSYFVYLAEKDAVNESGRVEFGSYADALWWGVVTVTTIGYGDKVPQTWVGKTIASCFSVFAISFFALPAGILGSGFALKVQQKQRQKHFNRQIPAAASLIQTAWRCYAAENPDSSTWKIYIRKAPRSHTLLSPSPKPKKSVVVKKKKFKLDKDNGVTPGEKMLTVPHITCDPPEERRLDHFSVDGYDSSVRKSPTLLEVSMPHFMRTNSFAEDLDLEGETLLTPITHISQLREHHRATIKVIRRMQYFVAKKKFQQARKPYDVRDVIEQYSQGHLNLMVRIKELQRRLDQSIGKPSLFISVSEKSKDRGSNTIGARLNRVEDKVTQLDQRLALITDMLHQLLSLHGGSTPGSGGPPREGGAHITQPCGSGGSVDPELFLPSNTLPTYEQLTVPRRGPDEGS
# Outline: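 Assay system: CHO cells carrying KCNQ1 | Controls: Buffer and R-L3 controls | Schedule: FluxOR dye loading 90 min, compound exposure 20 min, room temperature | Read-out: Baseline-normalized fluorescence change, percent of buffer-to-R-L3 range | Replicates: Each compound tested in duplicate | Technique: Kinetic thallium influx fluorescence with FluxOR dye, 10 s baseline, 110 s post-stimulus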
# [3] = biological target: Potassium voltage-gated channel subfamily KQT member 2 (Rattus norvegicus) (UniProt O88943); test: rat KCNQ2 channel potentiation, selectivity assay for KCNQ1 potentiator project, KCNQ2-CHO-K1 cells (AID 493009;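 active means mean duplicate potentiation above the buffer control mean plus 5 SD of buffer wells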;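 further: assay conditions were tuned for KCNQ1 rather than KCNQ2 modulators; signal is max minus min fluorescence divided by baseline after thallium stimulus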); conditions: FluxOR thallium flux fluorescence, at 10 µM; active compounds read high, scaled: buffer 0, activator control 100
# Chain of Potassium voltage-gated channel subfamily KQT member 2 (Rattus norvegicus) (O88943 whole entry, looked up): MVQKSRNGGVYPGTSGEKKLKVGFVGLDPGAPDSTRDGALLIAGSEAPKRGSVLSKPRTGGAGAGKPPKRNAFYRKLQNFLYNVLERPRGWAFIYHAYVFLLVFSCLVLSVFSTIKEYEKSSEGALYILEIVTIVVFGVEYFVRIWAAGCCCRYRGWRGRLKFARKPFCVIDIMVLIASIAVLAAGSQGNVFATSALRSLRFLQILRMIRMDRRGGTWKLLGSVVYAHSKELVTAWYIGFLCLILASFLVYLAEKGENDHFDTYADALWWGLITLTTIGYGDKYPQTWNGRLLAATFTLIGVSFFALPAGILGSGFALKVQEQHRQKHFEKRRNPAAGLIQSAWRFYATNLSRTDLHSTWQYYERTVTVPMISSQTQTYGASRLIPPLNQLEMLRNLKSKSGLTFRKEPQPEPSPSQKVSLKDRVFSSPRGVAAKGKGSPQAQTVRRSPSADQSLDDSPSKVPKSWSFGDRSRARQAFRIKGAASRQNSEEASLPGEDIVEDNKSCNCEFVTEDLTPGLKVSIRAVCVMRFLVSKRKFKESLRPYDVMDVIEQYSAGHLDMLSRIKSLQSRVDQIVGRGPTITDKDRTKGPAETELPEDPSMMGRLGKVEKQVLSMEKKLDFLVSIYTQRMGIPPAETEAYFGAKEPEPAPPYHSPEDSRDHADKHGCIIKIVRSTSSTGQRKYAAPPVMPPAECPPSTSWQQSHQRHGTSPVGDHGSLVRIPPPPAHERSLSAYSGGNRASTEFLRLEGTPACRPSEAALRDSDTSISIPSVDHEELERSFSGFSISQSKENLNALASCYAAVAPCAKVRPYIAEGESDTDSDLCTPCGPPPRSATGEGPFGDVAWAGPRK
# [4] = biological target: Potassium voltage-gated channel subfamily KQT member 1 (Homo sapiens) (UniProt P51787); test: KCNQ1 channel current potentiators, confirmation, orthogonal assay for KCNQ1 potentiator project, IonWorks patch clamp, KCNQ1-CHO cells (AID 493184;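 active means current rise at least 3 SD above the untreated control mean in each of two repeat wells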;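 on current potentiation: percent change of the same well's current before compound addition so 0% = no change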); conditions: automated patch clamp current, at 10 µM; active compounds read high
# Outline: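 Material: KCNQ1-expressing CHO cells; doses: 10 µM final, single point; probe or stimulus: voltage step from -90 mV holding to +40 mV, 2,000 ms; signal: automated voltage clamp, amphotericin B perforated patch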
# [5] = biological target: T1, Potassium voltage-gated channel subfamily E member 1 (Homo sapiens) + Potassium voltage-gated channel subfamily KQT member 1 (Homo sapiens) (UniProt P15382+P51787); test: KCNQ1/KCNE1 complex potentiators, confirmation, selectivity assay for KCNQ1 potentiator project, thallium flux, CHO-K1 KCNQ1/E1 cells (AID 493186;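 active means mean duplicate activation above the buffer control mean plus 5 SD of those controls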); conditions: FluxOR thallium flux, at 10 µM; active compounds read high
# T1 sequence (P51787 whole entry, looked up): as the sequence (P51787 whole entry, looked up) above
# Outline: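 Test system: CHO-K1 cells with KCNQ1/E1. Times: 90-min dye loading then 20-min compound exposure, both at room temperature. Measured by: kinetic FluxOR thallium-flux fluorescence, 10 s baseline plus 110 s after stimulus. Repeats: duplicate wells per compound.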
# [6] = biological target: Potassium voltage-gated channel subfamily KQT member 1 (Homo sapiens) (UniProt P51787); test: KCNQ1 potassium channel inhibitors, confirmation, cell-based, Tl flux, duplicate (AID 588353;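 active means primary screen active, with duplicate mean exceeding buffer control mean plus 3 SD of buffer wells, cut at about 28% in these data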;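 further: 0% = buffer control ratio and 100% = XE991 inhibitor control ratio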); conditions: KCNQ1 cell line, FluxOR thallium flux fluorescence, at 10 µM, active compounds read high
# Outline: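 Test system: CHO cells stably expressing KCNQ1 potassium channel / Evaluation: percent inhibition of fluorescence change ratio, scaled buffer to XE991 / Technique: FluxOR thallium flux fluorescence, 10 s baseline plus 110 s / Schedule: 90 min dye load, 20 min dark compound exposure, room temperature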
# [7] = thallium flux effects in parental CHO cells, counter-screen for KCNQ1 inhibitor project, cell-based, Tl flux (AID 588366;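 active means mean of duplicate thallium-flux fluorescence ratios in parental host cells more than 5 SD below the buffer control mean, cut at about 0.38 in these data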;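 further: ratio is peak minus minimum fluorescence divided by baseline fluorescence; actives read low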); conditions: parental CHO-K1, FluxOR thallium flux fluorescence ratio; at 10 µM; active compounds read low; zero means no signal rise above baseline
# Outline: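 Assay system – untransfected parental CHO-K1 cells · Technique – kinetic Tl+ flux fluorescence with FluxOR dye · Timing – FluxOR dye loading 90 min, compound exposure 20 min, room temperature · Replication – duplicate measurements per compound · Also added – K+/Tl+ depolarizing stimulus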
# [8] = biological target: Potassium voltage-gated channel subfamily KQT member 1 (Homo sapiens) (UniProt P51787); test: KCNQ1 channel inhibitors, confirmation, orthogonal assay, cell-based, automated electrophysiology (AID 624120;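 active means KCNQ1 current drop exceeding 3 SD of negative control wells, seen in both duplicate runs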); conditions: KCNQ1-CHO cells, automated patch clamp current; at 10 µM
# Outline: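 benchmarks = negative controls | test system = CHO cells expressing human KCNQ1 potassium channel | medium = external buffer at pH 7.4 | probe or stimulus = voltage stimulus of 2,000 ms steps to +40 mV, -80 mV holding | repeats = duplicates | signal = amphotericin-perforated automated patch clamp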
# [9] = biological target: Potassium voltage-gated channel subfamily KQT member 2 (Rattus norvegicus) (UniProt O88943); test: KCNQ2 channel inhibition, selectivity assay for KCNQ1 inhibitor project, cell-based (AID 651746;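 active means mean percent inhibition of the KCNQ2 thallium signal more than 5 SD above the buffer-only control wells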;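 further: 0% = buffer control wells and 100% = XE-991 inhibitor control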); conditions: KCNQ2 cells, FluxOR thallium flux fluorescence, at 10 µM; active compounds read high
# [10] = biological target: T1, Potassium voltage-gated channel subfamily E member 1 (Homo sapiens) + Potassium voltage-gated channel subfamily KQT member 1 (Homo sapiens); test: KCNQ1/KCNE1 channel inhibition, selectivity assay for KCNQ1 inhibitor project, CHO-K1 cells, thallium flux, FluxOR (AID 652147;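 active means mean percent inhibition of duplicate wells above the buffer-only control mean plus 3 SD of those controls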); conditions: FluxOR thallium flux fluorescence, at 10 µM; active compounds read high
# Outline: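 System: cells expressing KCNQ1/KCNE1 channels; timing: 20 min compound pre-incubation at room temperature; technique: FluxOR thallium influx fluorescence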
structure (smiles),measurement,setting,value
Cc1ccc(-n2ncc(C(=O)Nc3cc(Cl)cc(Cl)c3)c2C2CCNCC2)cc1C,outcome,[1],inactive
same,outcome,[2],inactive
same,outcome,[3],inactive
same,outcome,[4],inactive
same,outcome,[5],inactive
COc1ccc(O)c(C(=O)c2cnn(-c3ccc(Cl)cc3)c2)c1,outcome,[1],inactive
same,outcome,[2],inactive
same,outcome,[4],inactive
Cc1cccc(-n2c(=S)[nH]c3c(oc4ccccc43)c2=O)c1,activation,[1],139% (active)
same,outcome,[2],inactive
same,outcome,[4],inactive
Cn1c(=O)c2c(ncn2CC(=O)OCC(=O)Nc2cc(Cl)ccc2Cl)n(C)c1=O,outcome,[1],inactive
same,outcome,[2],inactive
same,outcome,[4],inactive
CC(C)(C)c1ccc(CN2N=Nc3ccccc3S2(=O)=O)cc1,outcome,[1],inactive
same,outcome,[2],inactive
same,outcome,[4],inactive
O=C(NC(=S)Nc1nc2c(s1)CCCC2)c1ccc(C(=O)c2ccccc2)cc1,activation,[1],138% (active)
same,potentiation,[2],30% (active)
same,outcome,[4],inactive
COC(=O)c1ccc(CSc2nnc(SCc3ccc(C(=O)OC)o3)s2)o1,outcome,[1],inactive
same,outcome,[2],inactive
same,outcome,[4],inactive
S=C(NCC1CCCO1)N1CCN(c2ccc(Cl)c(Cl)c2)CC1 (stereo unspecified),inhibition,[6],101% (active)
same,fluorescence ratio (Tl flux),[7],0.501
same,outcome,[8],active
same,inhibition,[9],76% (active)
same,outcome,[10],inactive
CC(C)COc1ccc(-c2nn(-c3ccccc3)cc2C(=O)Nc2nccs2)cc1,outcome,[1],inactive
same,outcome,[2],inactive
same,outcome,[4],inactive
same,outcome,[5],inactive
Cc1ccc(/C=C2\SC(=S)N(NS(=O)(=O)c3ccc(C)cc3)C2=O)cc1,outcome,[1],inactive
same,potentiation,[2],25.5% (active)
same,current potentiation,[4],21.1% (active)
same,outcome,[5],inactive
CN(C)CCCNc1cc(-c2ccccc2)nc2cc(-c3cccc(F)c3)nn12,activation,[1],180% (active)
same,potentiation,[2],57% (active)
same,outcome,[4],inactive
COc1ccc(OC)c(Nc2cc3ccccc3c(=O)[nH]2)c1,outcome,[1],inactive
same,outcome,[2],inactive
same,outcome,[4],inactive
same,outcome,[5],inactive
COc1ccc(C2c3ccc4ccccc4c3Oc3ncn(CCCO)c(=N)c32)cc1OC (stereo unspecified),outcome,[1],inactive
same,outcome,[2],inactive
same,outcome,[4],inactive
same,outcome,[5],inactive
CC1CN(C(=O)C2CC(=O)N(c3ccc(Cl)cc3)C2)CC(C)O1 (stereo unspecified),outcome,[1],inactive
same,outcome,[2],inactive
same,outcome,[4],inactive
O=C(c1nnsc1S(=O)c1ccc(Cl)cc1)N1CCOCC1 (stereo unspecified),outcome,[1],inactive
same,potentiation,[2],17.5% (active)
same,outcome,[4],inactive
same,outcome,[5],inactive
Cc1cccc(N2CCN(C(=O)c3cnn4c(C(F)F)cc(-c5ccccc5)nc34)CC2)c1C,inhibition,[6],146% (active)
same,fluorescence ratio (Tl flux),[7],0.416
same,outcome,[8],inactive
same,inhibition,[9],115% (active)
CCOC(=O)C1CCN(C(=O)COC(=O)c2cc(-c3cccs3)nn2-c2ccccc2)CC1,outcome,[1],inactive
same,outcome,[2],inactive
same,outcome,[4],inactive
CCCn1c(SCC(=O)Nc2cccc(NC(C)=O)c2)nnc1C(C)C,outcome,[1],inactive
same,outcome,[2],inactive
same,outcome,[4],inactive
CCOC(=O)c1sc(NC(=O)c2ccccc2C(=O)O)c(C(=O)OCC)c1C,outcome,[1],inactive
same,outcome,[2],inactive
same,outcome,[4],inactive
COCC(=O)Nc1nnc(SCC(=O)N2C(C)CCCC2C)s1 (stereo unspecified),outcome,[1],inactive
same,outcome,[2],inactive
same,outcome,[4],inactive
same,outcome,[5],inactive
S=c1[nH]nc(-c2ccccc2)n1/N=C/c1ccc(-c2ccccc2Cl)o1,outcome,[1],inactive
same,outcome,[2],inactive
same,outcome,[4],inactive
same,outcome,[5],inactive
CC1(c2ccc(OC(F)F)cc2)NC(=O)N(CC(=O)Nc2ccccc2)C1=O (stereo unspecified),outcome,[1],inactive
same,outcome,[2],inactive
same,outcome,[4],inactive
same,outcome,[5],inactive
CC(=O)n1cc(N(C(=O)CCl)c2ccc(C)cc2)c2ccccc21,outcome,[1],inactive
same,outcome,[2],inactive
same,outcome,[4],inactive
COC(=O)c1cc(-c2cc(OC)ccc2OC)nc2c1c(=O)n(C)c(=O)n2Cc1ccccc1,outcome,[1],inactive
same,outcome,[2],inactive
same,outcome,[4],inactive
COC(=O)C1CCN(C(=O)Nc2ccc(OC)cc2)CC1,activation,[1],144% (active)
same,potentiation,[2],33% (active)
same,outcome,[4],inactive
CCOc1ccc(-n2c(=S)sc3c(=O)n(-c4ccccc4)c(SC)nc32)cc1,outcome,[1],inactive
same,outcome,[2],inactive
same,outcome,[4],inactive
COCC(=O)NC1CC2CCC(C1)N2C(=S)Nc1ccccc1C(=O)OC (stereo unspecified),outcome,[1],inactive
same,outcome,[2],inactive
same,outcome,[4],inactive
O=C(NNc1c2ccccc2nc2ccccc12)c1ccccc1Cl,outcome,[1],inactive
same,outcome,[2],inactive
same,outcome,[4],inactive
O=C(CSc1nc(-c2ccccc2)cs1)N1CCc2ccccc21,outcome,[1],inactive
same,outcome,[2],inactive
same,outcome,[4],inactive
N#Cc1ccc2ccn(CC(=O)NCc3ccccc3)c2c1,outcome,[1],inactive
same,outcome,[2],inactive
same,outcome,[4],inactive
CC(C)COc1ccc(-c2nn(-c3ccccc3)cc2/C=C2/SC(=S)N(CC(=O)O)C2=O)cc1,outcome,[1],inactive
same,outcome,[2],inactive
same,outcome,[4],inactive
C/C(=N\OCC(=O)Nc1ccc(OC(F)(F)F)cc1)c1ccc2c(c1)OCCO2,outcome,[1],inactive
same,outcome,[2],inactive
same,outcome,[4],inactive
Cc1cc(N2CCOCC2)nc(SCC(=O)c2ccc(Cl)cc2)n1,outcome,[1],inactive
same,outcome,[2],inactive
same,outcome,[4],inactive
O=C(NC(=S)Nc1nc2c(ccc3ccccc32)s1)c1cccs1,outcome,[1],inactive
same,potentiation,[2],81% (active)
same,outcome,[4],inactive
same,outcome,[5],inactive
